Experimental data: ChEMBL document CHEMBL1137561 (J Med Chem, 2007)

Legend:
[1] = system: Human immunodeficiency virus 1; assay: Antiviral activity against HIV1 with reverse transcriptase K103N mutation in MT4 cells assessed as inhibition of viral induced cytopathic effect by MTT method; type: functional, organism-based; conditions: Human immunodeficiency virus 1, MT4
Outline: (§1)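 MT-4 cells infected with the HIV-1 NNRTI-resistant mutant strain. Viable cells scored at day 5 post-infection by the MTT tetrazolium colorimetric method. […] Values are means ± SD from at least two experiments.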

[2] = system: Human immunodeficiency virus 1; assay: Antiviral activity against HIV1 with reverse transcriptase Y181C mutation in MT4 cells assessed as inhibition of viral induced cytopathic effect by MTT method; type: functional, organism-based; conditions: Human immunodeficiency virus 1, MT4; outline: as §1
[3] = system: Human immunodeficiency virus 1; assay: Antiviral activity against HIV1 with reverse transcriptase Y188L mutation in MT4 cells assessed as inhibition of viral induced cytopathic effect by MTT method; type: functional, organism-based; conditions: Human immunodeficiency virus 1, MT4
Outline: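 MT-4 cells infected with the HIV-1 NNRTI-resistant mutant strain. Viable cells scored at day 5 post-infection by the MTT tetrazolium colorimetric method. Values are means ± SD from at least two experiments.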

[4] = Cytotoxicity against MT4 cells after 4 days by MTT method; type: cell-based; conditions: human
Outline: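 Mock-infected (noninfected) MT-4 cells, run in parallel with the antiviral test. Viable cells read by the MTT tetrazolium colorimetric method. […] Means ± SD from at least two experiments. The top concentration was limited where compounds precipitated in the culture medium.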

[5] = Selectivity index, ratio of CC50 for MT4 cells to EC50 for HIV1 NL43 infected MT4 cells; type: functional
[6] = system: Human immunodeficiency virus 1; assay: Antiviral activity against HIV1 with reverse transcriptase IRLL98 mutation in MT4 cells assessed as inhibition of viral induced cytopathic effect by MTT method; type: functional, organism-based; conditions: Human immunodeficiency virus 1, MT4
[7] = Resistance index, Ratio of EC50 for drug-resistant HIV1 with RT K103N mutation in MT4 cells to EC50 for HIV1 NL43 in MT4 cells
[8] = Resistance index, Ratio of EC50 for drug-resistant HIV1 with RT Y181C mutation in MT4 cells to EC50 for HIV1 NL43 in MT4 cells
[9] = Resistance index, Ratio of EC50 for drug-resistant HIV1 with RT Y188L mutation in MT4 cells to EC50 for HIV1 NL43 in MT4 cells
[10] = Resistance index, Ratio of EC50 for drug-resistant HIV1 with RT IRLL98 mutation in MT4 cells to EC50 for HIV1 NL43 in MT4 cells
[11] = system: Human immunodeficiency virus 1; assay: Antiviral activity against HIV1 NL43 in MT4 cells assessed as inhibition of viral induced cytopathic effect after 5 days by MTT method; conditions: Human immunodeficiency virus 1, NL43, MT4, 120 h
[12] = biological target: Human immunodeficiency virus type 1 reverse transcriptase (Human immunodeficiency virus 1, UniProt Q72547); assay: Inhibition of wild type HIV1 3B reverse transcriptase
[13] = biological target: Human immunodeficiency virus type 1 reverse transcriptase (Human immunodeficiency virus 1, UniProt Q72547, K103N); assay: Inhibition of HIV1 reverse transcriptase K103N mutant
[14] = biological target: Human immunodeficiency virus type 1 reverse transcriptase (Human immunodeficiency virus 1, UniProt Q72547, L100I); assay: Inhibition of HIV1 reverse transcriptase L100I mutant
[15] = biological target: Human immunodeficiency virus type 1 reverse transcriptase (Human immunodeficiency virus 1, UniProt Q72547, V106A); assay: Inhibition of HIV1 reverse transcriptase V106A mutant
[16] = biological target: Human immunodeficiency virus type 1 reverse transcriptase (Human immunodeficiency virus 1, UniProt Q72547, V179D); assay: Inhibition of HIV1 reverse transcriptase V179D mutant
[17] = Inhibition of HIV1 reverse transcriptase Y1811 mutant; design: species or system Human immunodeficiency virus 1
Outline: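 Recombinant HIV-1 RT Y181I mutant, purified to >95%, 10 min preincubation with inhibitor. Radioactive nucleotide incorporation into poly(rA)/oligo(dT) 10:1 was followed at varied nucleotide substrate levels, sampling every 2 min for initial velocities. Inhibitor spanned 0.2–5 Ki. Ki came from Lineweaver-Burk and Dixon plots. Means ± SD of at least three experiments.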

[18] = biological target: Human immunodeficiency virus type 1 reverse transcriptase (Human immunodeficiency virus 1, UniProt Q72547, Y188L); assay: Inhibition of HIV1 reverse transcriptase Y188L mutant

Compound	EC50 [1]	EC50 [2]	EC50 [3]	CC50 at 96 h [4]	Ratio CC50/EC50 [5]	EC50 [6]	Ratio EC50 [7]	Ratio EC50 [8]	Ratio EC50 [9]	Ratio EC50 [10]	EC50 [11]	Ki [12]	Ki [13]	Ki [14]	Ki [15]	Ki [16]	Ki [17]	Ki [18]
Cc1c(C(C)c2c(F)cccc2F)nc(N2CCCC(C)C2)[nH]c1=O (stereo not given)	193 nM	14 nM	120 nM	> 72000 nM	>24000	200 nM	64	5	40	67	3 nM	–	–	–	–	–	–	–
Cc1c(Cc2c(F)cccc2F)nc(N2CCN(c3ccccn3)CC2)[nH]c1=O	–	–	–	> 63000 nM	>5250	–	–	–	–	–	12 nM	50 nM	> 20000 nM	> 20000 nM	10 nM	10 nM	> 20000 nM	490 nM
Cc1c(Cc2c(F)cccc2F)nc(N2CCSCC2)[nH]c1=O	> 10000 nM	> 10000 nM	> 10000 nM	> 74000 nM	>18500	> 10000 nM	–	–	–	–	4 nM	150 nM	> 20000 nM	5000 nM	90 nM	40000 nM	> 20000 nM	> 20000 nM
CCCN(C)c1nc(Cc2c(F)cccc2F)c(C)c(=O)[nH]1	750 nM	39 nM	1600 nM	> 81000 nM	>40500	55 nM	375	19	800	27	2 nM	100 nM	> 20000 nM	18000 nM	8 nM	200 nM	> 20000 nM	> 20000 nM
Cc1c(C(C)c2c(F)cccc2F)nc(N2CCC(C)CC2)[nH]c1=O (stereo not given)	322 nM	10 nM	220 nM	54000 nM	27000	300 nM	161	5	110	150	2 nM	–	–	–	–	–	–	–
CCC(c1cc(=O)[nH]c(N(C)C)n1)c1c(F)cccc1F (stereo not given)	180 nM	430 nM	> 10000 nM	73000 nM	36500	1600 nM	90	215	–	800	2 nM	100 nM	10000 nM	3300 nM	140 nM	30 nM	> 20000 nM	5000 nM
O=c1cc(Cc2c(F)cccc2F)nc(N2CCCCC2)[nH]1	> 10000 nM	710 nM	8000 nM	> 82000 nM	>6308	2200 nM	–	55	615	169	13 nM	2500 nM	> 20000 nM	10000 nM	200 nM	5000 nM	> 20000 nM	> 20000 nM
Cc1c(C(C)c2c(F)cccc2F)nc(N2CCCCC2)[nH]c1=O (stereo not given)	520 nM	70 nM	390 nM	> 75000 nM	>10714	60 nM	74	10	56	9	7 nM	70 nM	600 nM	2000 nM	20 nM	10 nM	> 20000 nM	3500 nM
Cc1c(C(C)c2c(F)cccc2F)nc(N2CCOCC2)[nH]c1=O (stereo not given)	390 nM	90 nM	560 nM	> 74000 nM	>37000	50 nM	195	45	280	25	2 nM	3 nM	3300 nM	10000 nM	500 nM	> 20000 nM	> 20000 nM	5500 nM
Cc1c(Cc2c(F)cccc2F)nc(N2CCOCC2)[nH]c1=O	> 10000 nM	> 10000 nM	> 10000 nM	> 78000 nM	>3000	> 10000 nM	–	–	–	–	26 nM	50 nM	> 20000 nM	900 nM	400 nM	8300 nM	> 20000 nM	> 20000 nM
Cc1c(Cc2c(F)cccc2F)nc(N2CCN(C)CC2)[nH]c1=O	–	–	–	> 75000 nM	>125	–	–	–	–	–	598 nM	2000 nM	–	–	900 nM	> 40000 nM	–	–
COc1ccccc1N1CCN(c2nc(Cc3c(F)cccc3F)c(C)c(=O)[nH]2)CC1	–	–	–	37000 nM	170	–	–	–	–	–	218 nM	250 nM	> 20000 nM	10000 nM	500 nM	5000 nM	> 20000 nM	25700 nM
Cc1c(Cc2c(F)cccc2F)nc(N(C)C)[nH]c1=O	2400 nM	1820 nM	> 10000 nM	> 89000 nM	>17800	500 nM	480	364	–	100	5 nM	100 nM	9000 nM	10000 nM	700 nM	1600 nM	> 20000 nM	11000 nM
Cc1c(Cc2c(F)cccc2F)nc(N(C)C2CCCCC2)[nH]c1=O	4400 nM	140 nM	6200 nM	> 72000 nM	>8000	2000 nM	489	16	689	222	9 nM	–	–	–	–	–	–	–
CC(c1cc(=O)[nH]c(N(C)C)n1)c1c(F)cccc1F (stereo not given)	120 nM	260 nM	> 10000 nM	89000 nM	89000	670 nM	120	260	–	670	1 nM	–	–	–	500 nM	–	–	–
CN1CCN(c2nc(Cc3c(F)cccc3F)cc(=O)[nH]2)CC1	–	–	–	> 78000 nM	>13	–	–	–	–	–	6090 nM	11200 nM	> 20000 nM	> 20000 nM	> 40000 nM	> 40000 nM	> 20000 nM	> 20000 nM
CCN(C)c1nc(Cc2c(F)cccc2F)c(C)c(=O)[nH]1	4600 nM	710 nM	8000 nM	> 85000 nM	>4722	420 nM	256	39	444	23	18 nM	–	–	–	–	–	–	–
Cc1c(Cc2c(F)cccc2F)nc(N(C)C(C)C)[nH]c1=O	1200 nM	30 nM	2300 nM	79000 nM	39500	80 nM	600	15	1150	40	2 nM	–	–	–	–	–	–	–
Cc1c(Cc2c(F)cccc2F)nc(N2CCCCC2)[nH]c1=O	> 10000 nM	140 nM	10000 nM	> 78000 nM	>26000	820 nM	–	47	3333	273	3 nM	–	–	–	–	–	–	–
